Measurements as given in ChEMBL document CHEMBL1949592, “Synthesis and antiviral activity of 2'-deoxy-2'-fluoro-2'-C-methyl-7-deazapurine nucleosides, their phosphoramidate prodrugs and 5'-triphosphates” (Bioorg Med Chem Lett, 2011).
pEC50, pIC50: −log10 of the molar value.

Legend:
Hepacivirus hominis = assay: Fold resistance, ratio of HCV NS5B Cdelta 21 RNA dependent RNA polymerase S282T mutant to IC50 for IC50 for HCV wild type NS5B Cdelta 21 RNA dependent RNA polymerase
[1] = target: RNA-directed RNA polymerase (Hepacivirus hominis, UniProt O39930, S282T); assay: Inhibition of Hepatitis C virus NS5B Cdelta 21 RNA dependent RNA polymerase S282T mutant expressed in Escherichia coli BL21(DE3)
[2] = Inhibition of Hepatitis C virus wild-type NS5B Cdelta 21 RNA dependent RNA polymerase expressed in Escherichia coli BL21(DE3); set-up: species or system Hepacivirus hominis
Huh-7 [3] = assay: Metabolic stability in human HuH7 cells assessed as 5'-monophosphate level at 50 uM after 4 hrs by LC-MS/MS analysis; format: ADME, cell-based; conditions: huh-7, 4 h
Outline: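 Huh-7 cells were exposed to the parent nucleoside or its phosphoramidate prodrug, each separately at 50 μM, at 37 °C for 4 h, then washed with phosphate-buffered saline before intracellular analysis.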

Huh-7 [4] = assay: Cytotoxicity against human HuH7 cells assessed as reduction of 50% rRNA level after 96 hrs; format: cell-based; conditions: huh-7, 96 h
Outline: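 Huh-7 cells carrying the HCV replicon were exposed to compound for 96 h. Toxicity was read as a fall in cellular rRNA.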

CCRF-CEM = assay: Cytotoxicity against human CEM cells after 6 days by trypan blue exclusion method; format: cell-based; conditions: 144 h
Hepatitis C virus = assay: Antiviral activity against Hepatitis C virus infected in human HuH7 cells assessed as decrease in viral RNA level after 96 hrs by RT-PCR; format: functional, organism-based, Hepacivirus hominis; conditions: Huh-7, 96 h
PBMC = assay: Cytotoxicity against human PBMC after 6 days by trypan blue exclusion method; format: cell-based; conditions: 144 h
Vero = assay: Cytotoxicity against african green monkey Vero cells after 3 days by hemocytometer analysis; format: cell-based; conditions: Chlorocebus sabaeus, 72 h
[5] = system: Human immunodeficiency virus 1; assay: Antiviral activity against HIV1 LAV1 infected in PHA-stimulated human PBMC assessed as reduction in RT activity after 6 days by micromethod-based beta scintillation counting; format: functional, organism-based; conditions: Human immunodeficiency virus 1, LAV1, 144 h
Huh-7 [6] = assay: Metabolic stability in human HuH7 cells assessed as diphosphate level at 50 uM after 4 hrs by LC-MS/MS analysis; format: ADME, cell-based; conditions: huh-7, 4 h
Outline: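 For the cellular pharmacology study, Huh-7 cells were incubated separately with the nucleoside or its phosphoramidate prodrug at 50 μM for 4 h at 37 °C, then washed with phosphate-buffered saline before analysis of intracellular metabolites.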

Chain of RNA-directed RNA polymerase (O39930 entry or part of it S282T): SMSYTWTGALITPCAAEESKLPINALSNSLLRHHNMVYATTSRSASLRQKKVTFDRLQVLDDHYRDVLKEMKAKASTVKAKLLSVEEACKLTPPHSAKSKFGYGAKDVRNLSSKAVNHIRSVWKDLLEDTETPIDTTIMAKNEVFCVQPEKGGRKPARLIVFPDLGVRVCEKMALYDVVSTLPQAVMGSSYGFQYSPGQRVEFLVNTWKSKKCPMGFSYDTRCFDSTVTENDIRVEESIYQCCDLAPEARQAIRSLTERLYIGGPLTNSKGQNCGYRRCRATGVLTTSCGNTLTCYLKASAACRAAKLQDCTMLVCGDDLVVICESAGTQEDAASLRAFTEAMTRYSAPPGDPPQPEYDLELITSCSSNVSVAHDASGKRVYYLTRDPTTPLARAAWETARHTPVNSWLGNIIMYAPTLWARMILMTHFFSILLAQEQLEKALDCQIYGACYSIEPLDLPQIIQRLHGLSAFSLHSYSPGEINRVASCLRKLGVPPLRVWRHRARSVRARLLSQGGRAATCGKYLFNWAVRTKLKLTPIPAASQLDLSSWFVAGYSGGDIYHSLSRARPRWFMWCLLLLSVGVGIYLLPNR

Structure (SMILES) | Ratio IC50 (Hepacivirus hominis) | pIC50 [1] | pIC50 [2] | Stability (Huh-7 [3]) | CC50 (Huh-7 [4]) [µM] | pIC50 (CCRF-CEM) | pEC50 (Hepatitis C virus) | EC90 (Hepatitis C virus) [µM] | pIC50 (PBMC) | pIC50 (Vero) | pEC50 [5] | EC90 [5] [µM] | Stability (Huh-7 [6])
COP(=O)(OC)OP(=O)(OC)OP(=O)(OC)OC[C@H]1O[C@@H](n2cc(F)c3c(N)ncnc32)[C@](C)(F)[C@@H]1O (stereo partly drawn) | 1.5 | 5.22 | 5.40 | – | – | – | – | – | – | – | – | – | –
CCOC(=O)[C@H](C)NP(=O)(OC[C@H]1O[C@@H](n2ccc3c(N)nc(N)nc32)[C@](C)(F)[C@@H]1O)Oc1ccccc1 (stereo partly drawn) | – | – | – | Unstable | > 10 | < 4.00 | < 5.00 | > 10 | < 4.00 | < 4.00 | 4.06 | > 100 | –
C[C@@]1(F)[C@H](O)[C@@H](CO)O[C@H]1n1ccc2c(N)nc(N)nc21 | – | – | – | Stable | > 10 | < 4.00 | < 5.00 | > 10 | < 4.00 | < 4.00 | < 4.00 | – | Stable
COP(=O)(OC)OP(=O)(OC)OP(=O)(OC)OC[C@H]1O[C@@H](n2ccc3c(N)ncnc32)[C@](C)(F)[C@@H]1O (stereo partly drawn) | 1 | 4.82 | – | – | – | – | – | – | – | – | – | – | –
